Reference: PubChem BioAssay
Activity calls are given as the source filed them.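 Rule for the calls, unless noted: active = viability at or below 30% in both replicate assays; inconclusive = viability at or below 30% in just one of the two assays; inactive = the rest.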

experiment: HUVEC growth inhibition – cell-based, human, primary screen (AID 575); settings: HUVEC proliferation, CellTiter-Glo luminescence, 72 h; at 10 µM; hits give low values;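 note: 100% = median of untreated cell wells with 0.1% DMSO on each plate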
In short: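 Assay system: Primary human umbilical vein endothelial cells | Quantity: 1250 cells per well | Medium: Supplemented EBM, 2% fetal bovine serum | Detection: CellTiter-Glo luminescence measuring cellular ATP | Read-out: % viability vs DMSO wells | Plate: Collagen-coated 384-well format | Times: 72 h exposure, 37 °C, 5% CO2, 30 min RT equilibration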

| SMILES | viability |
| --- | --- |
| CCOC(=O)c1ccc(NS(=O)(=O)c2ccc3c(c2)oc(=O)n3C)cc1 | 118% (inactive) |
| O=C(Nc1ccc2c(c1)OCCO2)NC1CCCCC1 | 89.5% (inactive) |
| O=C(CSc1nnnn1-c1ccccc1Cl)Nc1ccc2c(c1)OCCO2 | 101% (inactive) |
| COc1ccc(-c2nc(CSCC(=O)NCc3ccc4c(c3)OCO4)c(C)o2)cc1OC | 92.9% (inactive) |
| Cc1cnc(NC(=O)CSc2nnc(COc3c(C)cccc3C)o2)s1 | 79.9% (inactive) |
| Cc1cccc(C2CC(c3ccccc3)Nc3nc(N)nn32)c1 (stereo not given) | 92.7% (inactive) |
| CCc1ccccc1N1CC23C=CC(O2)C(C(=O)O)C3C1=O (stereo not given) | 101% (inactive) |
| CCOC(=O)C1CCN(Cc2ccc(F)c(Br)c2)CC1 | 106% (inactive) |
| CCOc1ccccc1N1Cc2cc(C)c(C)cc2C1 | 90.4% (inactive) |
| CCN1CCN(C(CNC(=O)c2ccc3c(c2)OCO3)c2cccnc2)CC1 (stereo not given) | 86.4% (inactive) |
| O=C(NCCSc1c[nH]c2ccccc12)c1ccco1 | 64.5% (inactive) |
| COCCNC(=O)CN(C)S(=O)(=O)c1ccc(Br)cc1 | 97.5% (inactive) |
| COc1cc(C(=O)Nc2cccc(-c3nncn3C)c2)cc(OC)c1OC | 101% (inactive) |
| CN1CCN(Cc2nc3c(c(=O)n(C)c(=O)n3C)n2Cc2ccccc2Cl)CC1 | 86.5% (inactive) |
| O=C(OCCN=C1NS(=O)(=O)c2ccccc21)C1CC(=O)N(c2ccc(Cl)cc2)C1 (stereo not given) | 106% (inactive) |
| COc1cccc2cc(C(=O)OC3CCN(C)CC3)c(=O)oc12 | 94.7% (inactive) |
| Cc1cccc(N2C(=O)CC(N3CCN(c4cccc(C(F)(F)F)c4)CC3)C2=O)c1 (stereo not given) | 73.2% (inactive) |
| O=c1c2ccccc2nc2n1CCN2 | 91.9% (inactive) |
| CCOC(=O)C1=C(C)Nc2nnnn2C1c1ccc(OC)c(Br)c1 (stereo not given) | 87.7% (inactive) |
| COc1ccc(-n2c(Cc3cccn3C)nnc2SCC(N)=O)cc1 | 112% (inactive) |

| SMILES | viability |
| --- | --- |
| COc1ccccc1NC(=O)CSc1nnc(Cc2cccn2C)n1-c1ccc(F)cc1 | 95.4% (inactive) |
| CC(=O)Nc1cccc(Oc2nc(C)cc(C)c2C#N)c1 | 94.1% (inactive) |
| COc1ccc(CNC(=O)c2ccc(CN3CCOCC3)cc2)cc1 | 99.8% (inactive) |
| Cc1cc(OCC(=O)NCCO)cc(C)c1Cl | 76% (inactive) |
| COc1ccc(C)cc1S(=O)(=O)N1CCN(S(=O)(=O)c2cc(C)ccc2OC)CC1 | 96.5% (inactive) |
| CCCCC(NS(=O)(=O)c1ccc(OC)cc1)C(=O)O (stereo not given) | 101% (inactive) |
| CCOc1ccc(Cn2nnc(C(=O)Nc3ccc(OC)cc3OC)c2N)cc1 | 67.5% (inactive) |
| Cc1cc(C)c(NC(=O)CSc2nc3c(c(=O)n2C)SC(C)C3)c(C)c1 (stereo not given) | 96.7% (inactive) |
| COc1ccccc1N1C(=O)CCC1(C#N)c1ccccc1 (stereo not given) | 104% (inactive) |
| CCOc1ccc(N(CC(=O)NC2CCCC(C)C2C)S(=O)(=O)c2c(C)noc2C)cc1 (stereo not given) | 64.3% (inactive) |
| CCN1C(=O)c2ccccc2S(=O)(=O)c2ccc(C(=O)NCc3cccnc3)cc21 | 85.6% (inactive) |
| Cc1ccc(C(=O)CC2(O)C(=O)N(C)c3ccc(Br)cc32)c(C)c1 (stereo not given) | 77.7% (inactive) |
| CCN1CCN(C(=O)c2cn(CC)c3ccc(S(=O)(=O)N(C)C)cc3c2=O)CC1 | 100% (inactive) |
| COc1ccc(OC)c(NC(=O)CSc2nnc(Cc3cccn3C)n2-c2ccc(F)cc2)c1 | 62.7% (inactive) |
| CCOc1ccc(-c2nnc(SCC(=O)N3CCN(c4ccccc4)CC3)o2)cc1 | 99.5% (inactive) |
| COCCCN(C)C1CCN(C(=O)Nc2ccc(F)cc2)CC1 | 109% (inactive) |
| COc1cccc(C2CC(=O)Nc3c2c(=O)n(C)c(=O)n3C)c1OC (stereo not given) | 93.8% (inactive) |
| CCCC(=O)C1=C(N(C)c2ccccc2)CC(C)(C)C(C(=O)OC)C1=O (stereo not given) | 97.9% (inactive) |
| CC(=O)N1c2c(cc(Br)cc2S(=O)(=O)NCC2COc3ccccc3O2)CC1C (stereo not given) | 88.9% (inactive) |
| CCCCNC(=O)Cn1c(=O)n(C)c2ccccc21 | 84.4% (inactive) |

experiment: growth inhibitors of H69AR lung tumor, primary screen, human, duplicate replicates (AID 580;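 active = viability at or under a set limit in both replicates, limit being median viability minus 3 SD, cut at about 48% in these data, passing the limit was not always enough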;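 note: 100% = mean luminescence of untreated wells and 0% = no signal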); settings: H69AR lung tumor cells viability, ATP luminescence, 72 h; at 10 µM; hits give low values

| SMILES | viability |
| --- | --- |
| CCOC(=O)c1ccc(NS(=O)(=O)c2ccc3c(c2)oc(=O)n3C)cc1 | 113% (inactive) |
| O=C(Nc1ccc2c(c1)OCCO2)NC1CCCCC1 | 85.9% (inactive) |
| O=C(CSc1nnnn1-c1ccccc1Cl)Nc1ccc2c(c1)OCCO2 | 77.2% (inactive) |
| COc1ccc(-c2nc(CSCC(=O)NCc3ccc4c(c3)OCO4)c(C)o2)cc1OC | 84.9% (inactive) |
| Cc1cnc(NC(=O)CSc2nnc(COc3c(C)cccc3C)o2)s1 | 87.1% (inactive) |
| Cc1cccc(C2CC(c3ccccc3)Nc3nc(N)nn32)c1 (stereo not given) | 108% (inactive) |
| CCc1ccccc1N1CC23C=CC(O2)C(C(=O)O)C3C1=O (stereo not given) | 86.7% (inactive) |
| CCOC(=O)C1CCN(Cc2ccc(F)c(Br)c2)CC1 | 85.5% (inactive) |
| CCOc1ccccc1N1Cc2cc(C)c(C)cc2C1 | 88.1% (inactive) |
| CCN1CCN(C(CNC(=O)c2ccc3c(c2)OCO3)c2cccnc2)CC1 (stereo not given) | 99.6% (inactive) |
| O=C(NCCSc1c[nH]c2ccccc12)c1ccco1 | 65.1% (inactive) |
| COCCNC(=O)CN(C)S(=O)(=O)c1ccc(Br)cc1 | 104% (inactive) |
| COc1cc(C(=O)Nc2cccc(-c3nncn3C)c2)cc(OC)c1OC | 89% (inactive) |
| CN1CCN(Cc2nc3c(c(=O)n(C)c(=O)n3C)n2Cc2ccccc2Cl)CC1 | 86.9% (inactive) |
| O=C(OCCN=C1NS(=O)(=O)c2ccccc21)C1CC(=O)N(c2ccc(Cl)cc2)C1 (stereo not given) | 93.2% (inactive) |
| COc1cccc2cc(C(=O)OC3CCN(C)CC3)c(=O)oc12 | 105% (inactive) |
| Cc1cccc(N2C(=O)CC(N3CCN(c4cccc(C(F)(F)F)c4)CC3)C2=O)c1 (stereo not given) | 96.9% (inactive) |
| O=c1c2ccccc2nc2n1CCN2 | 109% (inactive) |
| CCOC(=O)C1=C(C)Nc2nnnn2C1c1ccc(OC)c(Br)c1 (stereo not given) | 93.3% (inactive) |
| COc1ccc(-n2c(Cc3cccn3C)nnc2SCC(N)=O)cc1 | 97.5% (inactive) |

| SMILES | viability |
| --- | --- |
| COc1ccccc1NC(=O)CSc1nnc(Cc2cccn2C)n1-c1ccc(F)cc1 | 71.8% (inactive) |
| CC(=O)Nc1cccc(Oc2nc(C)cc(C)c2C#N)c1 | 87.3% (inactive) |
| COc1ccc(CNC(=O)c2ccc(CN3CCOCC3)cc2)cc1 | 92.1% (inactive) |
| Cc1cc(OCC(=O)NCCO)cc(C)c1Cl | 96.4% (inactive) |
| COc1ccc(C)cc1S(=O)(=O)N1CCN(S(=O)(=O)c2cc(C)ccc2OC)CC1 | 95% (inactive) |
| CCCCC(NS(=O)(=O)c1ccc(OC)cc1)C(=O)O (stereo not given) | 98.4% (inactive) |
| CCOc1ccc(Cn2nnc(C(=O)Nc3ccc(OC)cc3OC)c2N)cc1 | 102% (inactive) |
| Cc1cc(C)c(NC(=O)CSc2nc3c(c(=O)n2C)SC(C)C3)c(C)c1 (stereo not given) | 90% (inactive) |
| COc1ccccc1N1C(=O)CCC1(C#N)c1ccccc1 (stereo not given) | 117% (inactive) |
| CCOc1ccc(N(CC(=O)NC2CCCC(C)C2C)S(=O)(=O)c2c(C)noc2C)cc1 (stereo not given) | 73.1% (inactive) |
| CCN1C(=O)c2ccccc2S(=O)(=O)c2ccc(C(=O)NCc3cccnc3)cc21 | 91.5% (inactive) |
| Cc1ccc(C(=O)CC2(O)C(=O)N(C)c3ccc(Br)cc32)c(C)c1 (stereo not given) | 75% (inactive) |
| CCN1CCN(C(=O)c2cn(CC)c3ccc(S(=O)(=O)N(C)C)cc3c2=O)CC1 | 107% (inactive) |
| COc1ccc(OC)c(NC(=O)CSc2nnc(Cc3cccn3C)n2-c2ccc(F)cc2)c1 | 85.6% (inactive) |
| CCOc1ccc(-c2nnc(SCC(=O)N3CCN(c4ccccc4)CC3)o2)cc1 | 86.5% (inactive) |
| COCCCN(C)C1CCN(C(=O)Nc2ccc(F)cc2)CC1 | 89% (inactive) |
| COc1cccc(C2CC(=O)Nc3c2c(=O)n(C)c(=O)n3C)c1OC (stereo not given) | 102% (inactive) |
| CCCC(=O)C1=C(N(C)c2ccccc2)CC(C)(C)C(C(=O)OC)C1=O (stereo not given) | 94.4% (inactive) |
| CC(=O)N1c2c(cc(Br)cc2S(=O)(=O)NCC2COc3ccccc3O2)CC1C (stereo not given) | 81.7% (inactive) |
| CCCCNC(=O)Cn1c(=O)n(C)c2ccccc21 | 88.5% (inactive) |
